Source: PubChem (The Scripps Research Institute Molecular Screening Center)
In the library only some 2.8% were active in any assay of this set; here they are far more common.
HTRA1 inhibitor = HTRA1 (human) protease inhibition. inhibition, % at 5.96 µM. recombinant HTRA1, FP-rhodamine activity-based probe, fluorescence polarization. Q92743. actives 0.5% (n = 340,000). AID 504803; in the data active means inhibition above about 36%;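 further: 0% = enzyme with DMSO and 100% = wells lacking enzyme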
PAFAH2 FP inh = PAFAH2 (human) inhibition; Q99487; recombinant PAFAH2, FP-rhodamine activity probe, fluorescence polarization; inhibition, % at 3.39 µM; actives 0.99% (n = 340,000);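 active means inhibition above the mean over all tested compounds plus 3 SD, cut at about 30% in these data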;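 further: inhibitors block probe labeling of enzyme so polarization drops; 0% = enzyme with DMSO and 100% = wells lacking PAFAH2 protein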
PAFAH1B2 FP inh = blocks human PAF acetylhydrolase 1b catalytic subunit 2; P68402; recombinant PAFAH1B2, FP-rhodamine activity probe, fluorescence polarization; inhibition, % at 3.39 µM; actives 1.2% (n = 340,000); AID 492953;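 active means inhibition above the mean of all tested compounds plus 3 SD, cut at about 24% in these data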;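 further: 0% = enzyme with DMSO and 100% = wells lacking PAFAH1B2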
ABHD4 inh = inhibits mouse alpha/beta hydrolase domain 4. inhibition, % at 8.92 µM. Q8VD66. actives 0.54% (n = 370,000). AID 720543. purified mABHD4, FP-Rh probe fluorescence polarization;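 active means inhibition exceeding the mean over every tested compound plus 3 SD, cut at about 30% in these data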;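 further: 0% = plate median of compound wells and 100% = S159A mutant with DMSO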
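System: mouse ABHD4 enzyme, wild type / Medium: HEPES pH 7.0, NaCl, Pluronic buffer / Reagent: FP-Rh activity-based fluorescent probe / Control set: S159A mutant high control, sample median low control / Detection: fluorescence polarization with parallel and perpendicular emission, 525/598 nm / Schedule: 45 min + 60 min at 25 °C / Compound dosing: 8.92 µM, single dose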
pPAFAH inh = pPAFAH (human) enzyme inhibition; Q13093; recombinant pPAFAH, FP-rhodamine probe fluorescence polarization; inhibition, % at 3.39 µM; actives 1.5% (n = 330,000);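 active means inhibition above the mean inhibition across the screen plus 3 SD, cut at about 25% in these data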;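 further: inhibitors block binding of the rhodamine activity-based probe so polarization drops; 0% = enzyme with DMSO and 100% = wells lacking pPAFAH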
Target sequence (Q13093 whole entry, looked up): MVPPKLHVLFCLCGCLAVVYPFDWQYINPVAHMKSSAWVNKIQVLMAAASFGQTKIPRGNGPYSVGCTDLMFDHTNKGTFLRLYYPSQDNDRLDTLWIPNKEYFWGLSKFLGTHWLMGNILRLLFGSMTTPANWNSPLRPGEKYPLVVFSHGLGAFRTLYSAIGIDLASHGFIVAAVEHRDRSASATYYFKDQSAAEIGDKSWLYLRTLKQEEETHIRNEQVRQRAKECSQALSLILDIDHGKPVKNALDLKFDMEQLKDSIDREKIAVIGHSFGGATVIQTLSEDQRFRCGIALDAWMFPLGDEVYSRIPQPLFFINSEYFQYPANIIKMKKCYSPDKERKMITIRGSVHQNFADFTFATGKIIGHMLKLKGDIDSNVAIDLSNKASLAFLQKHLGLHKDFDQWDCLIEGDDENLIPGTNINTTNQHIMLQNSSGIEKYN
PAFAH1B3 FP inh = inhibitors of human PAFAH1B3 | actives 0.28% (n = 340,000) | recombinant PAFAH1B3, FP-rhodamine probe, fluorescence polarization | Q15102 | inhibition, % at 3.39 µM | AID 492972;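 active means inhibition above the screen-wide average of all tested compounds plus 3 SD, cut at about 25% in these data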;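 further: 0% = enzyme with DMSO only and 100% = wells lacking PAFAH1B3 protein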
* = called active by the depositor; / = no result shown; ! = not confirmed by another sample.

SMILES	HTRA1 inhibitor	PAFAH2 FP inh	PAFAH1B2 FP inh	ABHD4 inh	pPAFAH inh	PAFAH1B3 FP inh
O=C1c2cc(Cl)ccc2-c2c(O)cc(Cl)cc21	-11	-3	2	11	/	6
Nc1nonc1C(=O)NCCN=Cc1cc(Cc2ccccc2)cc(Br)c1O	13	3	10	/	33*	6
CCOc1ccc(NS(=O)(=O)c2ccc(NC(=S)NC(=O)C(C)C)cc2)cc1	-41	-6	-2	-10	33*	-1
O=C(NCCCO)Nc1ccc2nc(-c3ccco3)c(-c3ccco3)nc2c1	/	/	/	/	62*	/
CCOc1ccc(N(CC(=O)Nc2c(C)n(C)n(-c3ccccc3)c2=O)S(=O)(=O)c2ccc(C(C)(C)C)cc2)cc1	/	/	/	-1	/	/
O=C(C1CCCN(S(=O)(=O)c2ccccc2F)C1)N1CCN(Cc2ccccc2)CC1 (configuration not stated)	/	/	/	-3	/	/
Cc1cccc(NS(=O)(=O)c2csc(C(N)=O)c2)c1C	-3	-3	-6	8	27*	2
OCC[C@H]1C[C@H](O)[C@@H](O)[C@@]2(OCc3ccccc32)O1	1	3	0	16	5	-2
O=C(Nc1cc(S(=O)(=O)N2CCCCC2)ccc1O)c1ccccc1NS(=O)(=O)c1ccc(F)c(F)c1	-39	48*	43*	-4	34*	-10
CCN(C(=O)COC(=O)c1ccc(Sc2ncn[nH]2)c([N+](=O)[O-])c1)c1ccccc1C	/	/	/	12	/	/
CCOC(=O)[C@]12CCCC=C1N(CCc1ccc(Cl)cc1)C(=O)[C@@H]2CC(=O)NCCC(C)C	/	/	/	9	/	/
CN(C1=C(NC(=O)c2ccccc2)C(=O)c2ccccc2C1=O)C1CCS(=O)(=O)C1 (configuration not stated)	11	38*	17	10	14	51*
CC1(OC(=O)CCc2ccccc2)C(=O)C=C2C=C(c3ccsc3)OC=C2C1=O (configuration not stated)	/	/	/	/	55*	/
COc1ccc(C2=Nn3c(nnc3C3CCCCC3)SC2)cc1	/	/	/	-8	/	/
NS(=O)(=O)c1ccc(CCNc2ncnc3c2c(-c2ccccc2)cn3-c2ccc(F)cc2)cc1	-33	10	2	-30	27*	4
CC[C@H](CCCc1ccc(F)cc1)CN(Cc1ccc(OC)cc1)S(=O)(=O)c1ccc(C)cc1	/	/	/	0	/	/
NC(=S)N/N=C/c1cccc(O)c1O	8	0	7	15	32*	1
O=C(CSc1nc2ccccc2s1)NCCOc1ccccc1	-5	-6	27*	-11	12	4
Cc1ccc(C)n1-c1ccc(C(=O)O)cc1	/	/	/	/	31*	/
CCN(CC)C(=O)COC(=O)c1ccc(C)c(NC(=O)c2ccco2)c1	6	3	10	1	4	6
Cc1nc2nc[nH]n2c(=O)c1NC(=O)CC12CC3CC(CC(C3)C1)C2	6	36*!	25*	-13	3	8
Cc1ccc(NC(=O)CN(C)S(=O)(=O)c2ccc3[nH]c(=O)oc3c2)c(C)c1	7	2	8	5	5	-1
CC(=O)c1nn(-c2cccc(Br)c2)cc1C(=O)c1ccco1	-3	5	-4	-5	25*	8
C=CCN(CC#CC(=C)C)Cc1ccccc1	/	/	/	1	/	/
Cc1nn(-c2ccccc2)c(C)c1NC(=O)COC(=O)CC(C)c1ccccc1 (configuration not stated)	7	8	6	3	27*	5
COC1=C[C@H](C(=O)NCc2ccc(Br)cc2)[C@H](C)[C@@H](c2ccccc2)CC1=O	/	/	/	-13	/	/
O=C(NCc1ccco1)C1CCCN(S(=O)(=O)c2ccc([N+](=O)[O-])cc2)C1 (configuration not stated)	/	/	/	-2	/	/
CCC[C@@H](CN1CCC[C@H]1CN1C(N)=NC[C@@H]1Cc1ccccc1)N1C[C@@H](Cc2ccccc2)N(CCc2ccc(Cl)c(Cl)c2)C1=N	-5	4	3	34*	1	2
CCCOc1cc(N(CC)CC)ccc1/C=C(/C#N)c1nc2ccc(C)cc2[nH]1	12	-4	-4	9	19	3
